Data taken from ChEMBL document CHEMBL4177555, “Mycobacterium tuberculosis lysine-ɛ-aminotransferase a potential target in dormancy: Benzothiazole based inhibitors” (Bioorg Med Chem, 2017).
pIC50: −log10 of the molar value. Converted amounts (≈) assume the structure as drawn. The source made the active and inactive calls. No cut-off for these calls is given here.

Columns and labels:
[1] = biological target: T1, L-lysine-epsilon aminotransferase (Mycobacterium tuberculosis, UniProt P9WQ77); test: Inhibition of Mycobacterium tuberculosis LAT using L-lysine as substrate by spectroscopic method
T1 sequence (P9WQ77 whole entry): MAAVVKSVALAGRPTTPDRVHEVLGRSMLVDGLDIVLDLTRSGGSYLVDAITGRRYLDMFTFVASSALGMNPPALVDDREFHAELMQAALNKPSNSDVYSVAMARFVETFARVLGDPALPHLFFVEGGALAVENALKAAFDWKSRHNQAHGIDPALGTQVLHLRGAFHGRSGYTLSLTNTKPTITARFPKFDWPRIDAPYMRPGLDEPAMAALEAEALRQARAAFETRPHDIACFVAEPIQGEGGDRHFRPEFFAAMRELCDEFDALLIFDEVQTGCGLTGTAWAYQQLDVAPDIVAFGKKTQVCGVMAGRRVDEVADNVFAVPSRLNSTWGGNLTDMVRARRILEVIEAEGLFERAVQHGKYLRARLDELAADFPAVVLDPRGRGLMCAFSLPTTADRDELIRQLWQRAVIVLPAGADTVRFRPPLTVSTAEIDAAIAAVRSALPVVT
Procedure, shortened: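 Purified recombinant MTB LAT incubated 1 h at 37 °C in 200 mM phosphate pH 7.2 with 1.5 mM L-lysine, 1.5 mM α-ketoglutarate and 15 µM pyridoxal 5-phosphate, with compounds at several concentrations. Stopped with 10% TCA in ethanol. Products read as o-aminobenzaldehyde adduct at 465 nm and at 280 nm.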

[2] = tested on: Mycobacterium tuberculosis; test: Antibacterial activity against replicative stage Mycobacterium tuberculosis H37Rv after 7 days by MABA; assay type: functional; settings: 168 h
Procedure, shortened: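 MABA run in duplicate. H37Rv from fresh LJ medium grown in 7H9/OADC at 37 °C to McFarland no.1, then diluted 1:25 as inoculum. Compounds tested in serial dilutions. After 7 days, alamar blue/Tween 80 (1:1) added and plates re-incubated overnight.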

[3] = Growth inhibition of mouse RAW264.7 cells at 50 ug/ml after 48 hrs by MTT assay relative to control; assay type: cell-based; settings: read-out: GI
Procedure, shortened: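 RAW 264.7 mouse macrophages exposed to compound at 50 µg/ml for 48 h. Viability read as MTT conversion to formazan.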

[4] = tested on: Mycobacterium tuberculosis; test: Antibacterial activity against Mycobacterium tuberculosis H37Rv nutrient starvation model assessed as log reduction in bacterial colonies at 10 ug/ml measured after 7 days by MPN assay; assay type: functional
Procedure, shortened: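 H37Rv grown in 7H9/OADC to OD 0.8–1.0, washed twice, then held in PBS in sealed bottles at 37 °C for 6 weeks. Starved aliquots exposed to compound at 10 µg/ml for 7 days. Persisters enumerated by MPN assay.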

[5] = tested on: Mycobacterium marinum; test: Antibacterial activity against Mycobacterium marinum ATCC BAA-535 infected in Zebra fish assessed as log reduction in bacterial counts at 10 mg/kg, po administered for 7 days by MPN assay; assay type: functional
Procedure, shortened: (§1)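 Adult zebrafish (n=6 per group) infected intraperitoneally with M. marinum ATCC BAA-535 grown at 30 °C in 7H9 broth (about 0.75 million bacteria). From day 7 after infection, drug given orally by micropipette for 7 days. Fish then homogenised, tissue taken up in 7H9 broth, and bacterial counts read by MPN assay.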

[6] = tested on: Mycobacterium tuberculosis; test: Antibiofilm activity against Mycobacterium tuberculosis assessed as log reduction in bacterial count at 10 ug/ml measured after 7 days by MPN assay; assay type: functional
Procedure, shortened: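 MTB inoculated 1:100 in Sauton's medium, sealed and grown 5 weeks at 37 °C to form a mature biofilm. Compound added to the medium (n=4) for 7 days. Tween-80 0.1% added, cells washed in PBS/10% glycerol/0.05% Tween-80 and homogenised. Persisters compared with solvent control by MPN assay.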

[7] = tested on: Mycobacterium tuberculosis; test: Antibacterial activity against Mycobacterium tuberculosis H37Rv infected in 3D culture of human PBMC assessed as colony forming units treated for 4 days measured after 3 days; assay type: functional
Procedure, shortened: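 PBMCs at 5x10^5 cells/well in collagen–fibronectin ECM (pH 7.0), infected with H37Rv at MOI 0.1, grown in RPMI with 20% human serum at 37 °C/CO2. Granulomas treated 4 days, then with or without Rif for 3 more days. Collagenase release, Triton X-100 lysis, 7H10 plating, cfu counted after 4 weeks.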

[8] = tested on: Mycobacterium tuberculosis; test: Antibacterial activity against non-replicative stage Mycobacterium tuberculosis H37Rv; assay type: functional, organism-based
[9] = tested on: Mycobacterium marinum; test: Antibacterial activity against Mycobacterium marinum ATCC BAA-535 infected in Zebra fish assessed as log reduction in bacterial counts at 5 mg/kg, po administered for 7 days by MPN assay; assay type: functional; procedure, shortened: as §1

SMILES | pIC50 [1] | MIC [2] [µM] | inhibition at 48 h, 50 ug/ml [3] [%] | log(activity) [4] | log(activity) [5] | log(activity) [6] | Activity [7] [×10⁵ CFU] | Activity [8] | log(activity) [9]
N#C/C(=C\c1cccs1)c1nc2ccccc2s1 | 4.03 | > 93.3 | 17.3 | – | – | – | – | – | –
N#C/C(=C\c1ccc(-c2cccc(C(=O)O)c2)o1)c1nc2ccccc2s1 | 5.43 | > 67.2 | 3.12 | – | – | – | – | – | –
N#C/C(=C\c1ccc(F)cc1)c1nc2ccccc2s1 | 5.39 | 89.3 (≈ 25 µg/mL) | 10.6 | – | – | – | – | – | –
N#C/C(=C\c1ccc2c(c1)OCO2)c1nc2ccccc2s1 | 4.18 | 81.7 (≈ 25 µg/mL) | 45.7 | – | – | – | – | – | –
COc1c(N2C[C@@H]3CCCN[C@@H]3C2)c(F)cc2c(=O)c(C(=O)O)cn(C3CC3)c12 [MOXIFLOXACIN] | – | – | – | 2.2 | 2.7 | 1.8 | – | – | –
N#C/C(=C\c1c[nH]c2ccccc12)c1nc2ccccc2s1 | 4.42 | > 83.1 | 45.7 | – | – | – | – | – | –
N#C/C(=C\c1ccc(-c2cc(C(=O)O)cc(C(=O)O)c2)o1)c1nc2ccccc2s1 | 5.94 | 60.1 (≈ 25 µg/mL) | 14.4 | 2.8 | – | – | – | – | –
COc1cc(/C=C(\C#N)c2nc3ccccc3s2)ccc1O | 5.11 | 20.3 (≈ 6.26 µg/mL) | 34.8 | – | – | – | – | – | –
N#C/C(=C\c1ccc[nH]1)c1nc2ccccc2s1 | 4.77 | > 99.6 | 56.4 | – | – | – | – | – | –
N#C/C(=C\c1ccco1)c1nc2ccccc2s1 | 4.79 | 49.6 (≈ 12.5 µg/mL) | 47.3 | – | – | – | – | – | –
N#C/C(=C\c1ccc(O)cc1)c1nc2ccccc2s1 | 4.98 | > 89.9 | 2.26 | – | – | – | – | – | –
N#C/C(=C\c1ccc(-c2ccc(C(=O)O)cc2)o1)c1nc2ccccc2s1 | 4.85 | > 67.2 | 15.2 | – | – | – | – | – | –
COc1cc(/C=C(\C#N)c2nc3ccccc3s2)cc(OC)c1OC | 4.19 | > 71 | 12.6 | – | – | – | – | – | –
COc1ccc(/C=C(\C#N)c2nc3ccccc3s2)cc1OC | 4.21 | > 77.6 | 32.5 | – | – | – | – | – | –
CO[C@H]1/C=C/O[C@@]2(C)Oc3c(C)c(O)c4c(O)c(c(/C=N/N5CCN(C)CC5)c(O)c4c3C2=O)NC(=O)/C(C)=C\C=C\[C@H](C)[C@H](O)[C@@H](C)[C@@H](O)[C@@H](C)[C@H](OC(C)=O)[C@@H]1C [RIFAMPIN] | – | 0.5 (≈ 0.411 µg/mL) | 23.5 | 1.3 | – | 2 | 3.3 | – | –
N#C/C(=C\c1ccc([N+](=O)[O-])o1)c1nc2ccccc2s1 | 4.71 | > 84.2 | 19.6 | 2.8 | – | – | – | – | –
N#C/C(=C\c1ccc([N+](=O)[O-])s1)c1nc2ccccc2s1 | 4.26 | > 79.9 | 60.3 | – | – | – | – | – | –
N#C/C(=C\c1ccc(-c2ccc(C(=O)O)cc2)s1)c1nc2ccccc2s1 | 5.17 | 2.01 (≈ 0.781 µg/mL) | 5.64 | – | – | – | – | Active | –
N#C/C(=C\c1ccc(O)cc1O)c1nc2ccccc2s1 | 4.63 | 10.6 (≈ 3.12 µg/mL) | 45.7 | – | – | – | – | – | –
N#C/C(=C\c1ccc(OCC(=O)O)cc1)c1nc2ccccc2s1 | 5.51 | 4.64 (≈ 1.56 µg/mL) | 12.7 | 2.8 | – | – | – | Active | –
NNC(=O)c1ccncc1 [ISONIAZID] | – | 0.4 (≈ 0.0549 µg/mL) | 93.2 | 1.2 | – | 1.9 | – | – | 2.8
N#C/C(=C\c1ccc(-c2cccc(C(=O)O)c2)s1)c1nc2ccccc2s1 | 5.24 | 64.4 (≈ 25 µg/mL) | 18.9 | 2.9 | – | 2.1 | – | – | –
N#C/C(=C\c1ccc(OCc2ccccc2)cc1)c1nc2ccccc2s1 | 4.32 | 68 (≈ 25 µg/mL) | 22.8 | – | – | – | – | – | –
N#C/C(=C\c1ccccc1OCC(=O)O)c1nc2ccccc2s1 | 4.27 | 2.32 (≈ 0.78 µg/mL) | 52.3 | – | – | – | – | – | –
